The text below walks through data of ChEMBL document CHEMBL2331506, “Design, synthesis, antiviral and cytostatic evaluation of novel isoxazolidine nucleotide analogues with a carbamoyl linker” (Bioorg Med Chem, 2013).

Activity calls are given as the source filed them. No rule for the calls is given here.

One series relates to MDCK. Description: Cytotoxicity against dog MDCK cells assessed as alteration of cell morphology up to 100 uM by microscopic analysis. Type of series: cell-based, Canis lupus familiaris. Put shortly:
(§1)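 Uninfected host-cell cultures were exposed to compound and examined by microscopy. Cytotoxicity was expressed as the minimum cytotoxic concentration (MCC) causing a microscopically detectable alteration of normal cell morphology.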

Series [1] is described as follows: Cytotoxicity against cat CRFK cells assessed as alteration of cell morphology up to 100 uM by microscopic analysis. It is filed as cell-based, Felis catus. The gist of the method: as §1
Another series concerns Vero. Description: Cytotoxicity against african green monkey Vero cells assessed as alteration of cell morphology up to 100 uM by microscopic analysis. It is filed as cell-based. Conditions: chlorocebus sabaeus. Put shortly: as §1
In another series the test system is HeLa. Description: Cytotoxicity against human HeLa cells assessed as alteration of cell morphology up to 100 uM by microscopic analysis. It is filed as cell-based. The gist of the method:
as §1

The next series deals with HEL. Description: Cytotoxicity against human HEL cells assessed as alteration of cell morphology up to 100 uM by microscopic analysis. It is filed as cell-based. The gist of the method:
as §1

In series [2] the test system is Human immunodeficiency virus 2. Description: Antiviral activity against Human immunodeficiency virus 2 ROD infected in human CEM cells assessed as reduction of virus-induced giant cell formation at 250 uM after 4 to 5 days. Conditions: CCRF-CEM. It is filed as functional, organism-based. Put shortly:
(§2)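 CEM cells at 3 × 10^5 cells/mL were infected with HIV at 100 CCID50 per mL in the presence of compound dilutions. They were held 4–5 days at 37 °C in humidified CO2. Syncytium (giant cell) formation was scored microscopically, and EC50 was taken as the concentration inhibiting giant cell formation by 50%.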

Series [3] has as its system Human immunodeficiency virus 1. Description: Antiviral activity against Human immunodeficiency virus 1 3B infected in human CEM cells assessed as reduction of virus-induced giant cell formation at 250 uM after 4 to 5 days. Type of series: functional, organism-based. Conditions: CCRF-CEM. The gist of the method:
as §2

The test system of a further series is Feline coronavirus. Description: Antiviral activity against Feline coronavirus infected in cat CRFK cells assessed as reduction of virus-induced cytopathogenicity at 250 uM. Type of series: functional, organism-based. Background: Cytopathic effects are the visible damage that an infection or toxin causes in cultured cells.
Another series relates to Felid alphaherpesvirus 1. Description: Antiviral activity against Feline herpes virus infected in cat CRFK cells assessed as reduction of virus-induced cytopathogenicity at 250 uM. Type of series: functional, organism-based.
For the next series, the system named is Influenza B virus. Description: Antiviral activity against Influenza B virus infected in dog MDCK cells assessed as reduction of virus-induced cytopathogenicity at 250 uM. Type of series: functional, organism-based. The gist of the method:
(§3)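 Confluent cell monolayers were infected with 100 CCID50 of virus while exposed to varying compound concentrations. Cytopathicity was scored once it was complete in untreated infected controls. EC50 was taken as the concentration that reduced virus-induced cytopathogenicity by 50%.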

Series [4] deals with Influenza A virus. Description: Antiviral activity against Influenza A virus H3N2 infected in dog MDCK cells assessed as reduction of virus-induced cytopathogenicity at 250 uM. Type of series: functional, organism-based. Put shortly: as §3
In series [5] the test system is Influenza A virus. Description: Antiviral activity against Influenza A virus H1N1 infected in dog MDCK cells assessed as reduction of virus-induced cytopathogenicity at 250 uM. It is filed as functional, organism-based. Put shortly:
as §3

In another series the test system is Punta Toro virus. Description: Antiviral activity against Punta Toro virus infected in african green monkey Vero cells assessed as reduction of virus-induced cytopathogenicity at 250 uM. It is filed as functional, organism-based. The gist of the method:
(§4)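 Confluent monolayers (HEL fibroblasts, Vero, or HeLa cells as listed) were infected with 100 CCID50 of virus in the presence of varying compound concentrations. Virus-induced cytopathicity or plaque formation was scored once cytopathicity was complete in untreated infected controls. EC50 was taken as the concentration reducing cytopathogenicity or plaque formation by 50%.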

A further series has as its system Sindbis virus. Description: Antiviral activity against Sindbis virus infected in african green monkey Vero cells assessed as reduction of virus-induced cytopathogenicity at 250 uM. Type of series: functional, organism-based. The gist of the method: as §4
For a further series, the system named is Coxsackievirus B4. Description: Antiviral activity against Coxsackievirus B4 infected in african green monkey Vero cells assessed as reduction of virus-induced cytopathogenicity at 250 uM. Type of series: functional, organism-based. The gist of the method: as §4
The test system of series [6] is Mammalian orthoreovirus 1. Description: Antiviral activity against Reovirus 1 infected in african green monkey Vero cells assessed as reduction of virus-induced cytopathogenicity at 250 uM. Type of series: functional, organism-based. The gist of the method:
as §4

The test system of another series is Human respirovirus 3. Description: Antiviral activity against Parainfluenza virus 3 infected in african green monkey Vero cells assessed as reduction of virus-induced cytopathogenicity at 250 uM. It is filed as functional, organism-based. Put shortly: as §4
The subject of series [7] is Respiratory syncytial virus. Description: Antiviral activity against Respiratory syncytial virus long infected in human HeLa cells assessed as reduction of virus-induced cytopathogenicity at 250 uM. It is filed as functional, organism-based. The gist of the method: as §4
Series [8] concerns Vesicular stomatitis virus. Description: Antiviral activity against Vesicular stomatitis virus infected in human HeLa cells assessed as reduction of virus-induced cytopathogenicity at 250 uM. Type of series: functional, organism-based. The gist of the method:
as §3

Series [9] deals with Human alphaherpesvirus 1. Description: Antiviral activity against thymidine kinase-deficient, ACV-resistant Herpes simplex virus 1 KOS infected in human HEL cells assessed as reduction of virus-induced cytopathogenicity at 250 uM. Type of series: functional, organism-based. The gist of the method:
as §3

Series [10] deals with Vesicular stomatitis virus. Description: Antiviral activity against Vesicular stomatitis virus infected in human HEL cells assessed as reduction of virus-induced cytopathogenicity at 250 uM. It is filed as functional, organism-based. Put shortly:
as §3

The subject of the next series is Human alphaherpesvirus 2. Description: Antiviral activity against Herpes simplex virus 2 G infected in human HEL cells assessed as reduction of virus-induced cytopathogenicity at 250 uM. Type of series: functional, organism-based. Conditions: strain G. The gist of the method:
as §4

Series [11] relates to Human alphaherpesvirus 1. Description: Antiviral activity against Herpes simplex virus 1 KOS infected in human HEL cells assessed as reduction of virus-induced cytopathogenicity at 250 uM. Type of series: functional, organism-based. Put shortly:
as §4

For `CCOP(=O)(OCC)[C@@H]1C[C@H](C(=O)Nc2ccccc2[N+](=O)[O-])ON1C` (mixture of isomers), the Activity result (in the series on MDCK; in [1]; with Vero; in the series on HeLa; in the series on HEL) was “Non-toxic” throughout. In addition, the inhibition result (in series [2]; in series [3]; in the series on Feline coronavirus; with Felid alphaherpesvirus 1; in the series on Influenza B virus; with Influenza A virus [4]) was “inactive” in each case. The inhibition result (in the series with Influenza A virus [5]; with Punta Toro virus; in the series with Sindbis virus; in the series on Coxsackievirus B4; in series [6]; with Human respirovirus 3) was “inactive” throughout. The inhibition result (in series [7]; in series [8]; with Human alphaherpesvirus 1 [9]; in series [10]; in the series on Human alphaherpesvirus 2; in the series with Human alphaherpesvirus 1 [11]) was “inactive” each time.

For the molecule `CCOc1ccc(NC(=O)[C@H]2C[C@H](P(=O)(OCC)OCC)N(C)O2)cc1` (mixture of isomers), the Activity entry (with MDCK; in series [1]; in the series with Vero; in the series with HeLa; in the series with HEL) was “Non-toxic” each time. For the same molecule, the inhibition entry (in [2]; in series [3]; in the series on Feline coronavirus; with Felid alphaherpesvirus 1; in the series with Influenza B virus; with Influenza A virus [4]) was “inactive” throughout. Moreover, the inhibition result (in the series with Influenza A virus [5]; in the series on Punta Toro virus; in the series with Sindbis virus; in the series with Coxsackievirus B4; in [6]; in the series with Human respirovirus 3) was “inactive” each time. Further, the inhibition result (in series [7]; in series [8]; in the series on Human alphaherpesvirus 1 [9]; in series [10]; in the series with Human alphaherpesvirus 2; with Human alphaherpesvirus 1 [11]) was “inactive” each time.

For the molecule `CCOP(=O)(OCC)[C@H]1C[C@H](C(=O)Nc2ccc(F)cc2F)ON1C` (mixture of isomers), the Activity entry (in the series on MDCK; in series [1]; with Vero; in the series with HeLa; in the series on HEL) was “Non-toxic” each time. The inhibition result (in [2]; in [3]; with Feline coronavirus; in the series on Felid alphaherpesvirus 1; in the series with Influenza B virus; with Influenza A virus [4]) was “inactive” each time. For the same molecule, the inhibition entry (in the series with Influenza A virus [5]; in the series with Punta Toro virus; with Sindbis virus; in the series with Coxsackievirus B4; in series [6]; in the series on Human respirovirus 3) was “inactive” each time. Moreover, the inhibition result (in [7]; in series [8]; with Human alphaherpesvirus 1 [9]; in series [10]; in the series with Human alphaherpesvirus 2; in the series on Human alphaherpesvirus 1 [11]) was “inactive” each time.
